Calls of active or inactive are those of the source. The calls are words filed in the database; no cut-off is given here.
Columns and labels:
PC-9 [1] = conditions: Homo sapiens, dose 75.0 mg/kg, route po, time 15.0 day
[2] = system: Epidermal growth factor receptor (Homo sapiens), P00533 [UNDEFINED MUTATION]; conditions: MGH121, dose 10-1000 nM
[3] = system: Epidermal growth factor receptor (Homo sapiens), P00533 [UNDEFINED MUTATION]; conditions: PC-9, dose 10-1000 nM
PC-9 [4] = conditions: Homo sapiens, dose 75.0 mg/kg, route po, time 60.0 day
[5] = molecular target: Epidermal growth factor receptor (Homo sapiens) (UniProt P00533); conditions: dose 0.01-10000 nM, time 10.0 min
Chain of Epidermal growth factor receptor (Homo sapiens) (P00533 whole entry): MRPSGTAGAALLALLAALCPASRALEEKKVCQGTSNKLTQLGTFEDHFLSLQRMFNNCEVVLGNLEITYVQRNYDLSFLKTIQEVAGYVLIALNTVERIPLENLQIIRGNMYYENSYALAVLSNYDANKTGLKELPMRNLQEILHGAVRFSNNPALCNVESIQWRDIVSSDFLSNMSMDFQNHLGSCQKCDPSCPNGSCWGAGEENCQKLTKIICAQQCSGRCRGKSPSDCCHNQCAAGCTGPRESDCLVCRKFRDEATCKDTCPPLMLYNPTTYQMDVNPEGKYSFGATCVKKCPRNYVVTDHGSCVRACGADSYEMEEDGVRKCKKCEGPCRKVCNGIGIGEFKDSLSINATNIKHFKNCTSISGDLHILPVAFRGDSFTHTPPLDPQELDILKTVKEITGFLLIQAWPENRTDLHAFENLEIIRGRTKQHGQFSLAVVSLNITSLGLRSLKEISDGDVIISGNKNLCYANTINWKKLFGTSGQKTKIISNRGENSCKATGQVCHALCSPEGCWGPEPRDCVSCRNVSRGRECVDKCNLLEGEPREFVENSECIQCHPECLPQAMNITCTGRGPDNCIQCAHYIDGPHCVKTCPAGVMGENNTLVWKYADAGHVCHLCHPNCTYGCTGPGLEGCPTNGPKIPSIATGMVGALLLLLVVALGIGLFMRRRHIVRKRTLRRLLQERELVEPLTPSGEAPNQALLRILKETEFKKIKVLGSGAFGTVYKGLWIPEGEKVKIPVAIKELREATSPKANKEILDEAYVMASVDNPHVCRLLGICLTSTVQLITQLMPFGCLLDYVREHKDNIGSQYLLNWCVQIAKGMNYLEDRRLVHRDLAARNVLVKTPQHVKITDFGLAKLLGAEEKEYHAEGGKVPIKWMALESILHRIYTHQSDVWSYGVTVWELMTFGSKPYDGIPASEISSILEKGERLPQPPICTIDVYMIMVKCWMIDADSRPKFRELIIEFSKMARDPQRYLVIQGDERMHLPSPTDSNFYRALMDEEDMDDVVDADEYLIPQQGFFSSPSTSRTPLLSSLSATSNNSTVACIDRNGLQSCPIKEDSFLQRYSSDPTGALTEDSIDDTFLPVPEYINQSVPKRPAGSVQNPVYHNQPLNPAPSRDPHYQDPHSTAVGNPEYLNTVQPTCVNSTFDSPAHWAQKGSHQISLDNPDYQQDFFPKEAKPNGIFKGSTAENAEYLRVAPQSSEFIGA

PC-9 [6] = assay: Anti-tumor activity against human PC-9 cells expressing EGFR-C797S/T790M/del19 mutant xenografted in Balb-c nu/nu mouse assessed as decreased tumor growth at 75 mg/kg, po administered for 60 days and measured twice weekly in presence of cetuximab; assay type: functional, organism-based; conditions: time 60.0 day
In short: (§1)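 PC9 EGFR-C797S/T790M/del19 xenografts in Balb-c nu/nu mice, randomized at ~200 mm³. […] Tumour volume 0.5×length×width² and body weight measured twice weekly. Survival shown by Kaplan-Meier curve. N = 6. Mann-Whitney U test on tumour volume at day 23.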

[7] = system: Epidermal growth factor receptor (Homo sapiens), P00533 [UNDEFINED MUTATION]; conditions: MGH121, dose 500.0 nM, time 48.0 hrs
[8] = system: Epidermal growth factor receptor (Homo sapiens), P00533 [UNDEFINED MUTATION]; conditions: PC-9, dose 10-1000 nM; remark: listed apart in the source
[9] = Toxicity against Balb-c nu/nu mouse xenografted with human PC-9 cells expressing EGFR-C797S/T790M/del19 mutant assessed as change in body weight at 75 mg/kg, po administered for 60 days and measured twice weekly in presence of cetuximab; assay type: organism-based; conditions: in vivo, 1440 h, time 60 day
In short: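 Balb-c nu/nu mice carried subcutaneous PC9 triple-mutant xenografts (6×10^6 cells in 1:2 Matrigel) and were randomized at ~200 mm³. […] Body weight was measured twice weekly, N=6 per arm.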

PC-9 [10] = assay: Anti-tumor activity against EGFR T790M/del19 mutant expressing gefitinib-resistant human PC-9 cells xenografted in Balb-c nu/nu mouse assessed as prolonged survival at 75 mg/kg, po administered for 42 days; assay type: functional, organism-based; conditions: time 42.0 day
MGH121 = assay: Anti-tumor activity against human MGH121 cells expressing EGFR-C797S/T790M/del19 mutant xenografted in SCID-beige mouse assessed as tumor shrinkage at 75 mg/kg, po administered for 40 days and measured twice weekly; assay type: functional, organism-based; conditions: time 40.0 day
In short: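 MGH121-res2 cells (EGFR-C797S/T790M/del19) implanted s.c. in SCID-beige mice. Randomized at mean tumour ~200 mm³. […] Tumour volume 0.5×length×width² and body weight measured twice weekly. N = 6, mean ± s.d. Mann-Whitney U test on day 42.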

PC-9 [11] = assay: Inhibition of EGFR T790M/del19 mutant in human PC-9 cells assessed as reduction in S6 phosphorylation at 10 to 1000 nM by Western blotting analysis; assay type: cell-based; conditions: dose 10-1000 nM
PC-9 [12] = conditions: Homo sapiens, dose 75.0 mg/kg, route po, time 60.0 day; remark: listed apart in the source
BaF3 [13] = assay type: cell-based; conditions: Mus musculus, dose 10-1000 nM, time 6.0 hrs
[14] = Cytotoxicity against mouse Ba/F3 EGFR-Del19/T790M/C797S cells assessed as inhibition of cell viability by measuring fold change at 30 nM incubated for 72 hrs in presence of cetuximab by CellTiter-Glo assay relative to brigatinib alone; assay type: functional
BaF3 [15] = assay: Inhibition of EGFR-T790M/del19 mutant in mouse BaF3 cells assessed as inhibition of S6 phosphorylation at 10 to 1000 nM incubated for 6 hrs by Western blotting analysis; assay type: cell-based; conditions: dose 10-1000 nM
In short: (§2)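 Ba/F3 cells carrying the stated EGFR mutant were made IL-3-independent after 1 week of 7 µM blasticidin selection. They were grown in low-glucose DMEM with 10% FBS and exposed to inhibitor for 6 h. Cells were washed in cold PBS, lysed in SDS buffer (100 mM Tris, 1% SDS, 10% glycerol) and boiled 5 min. Protein was measured by BCA, run on SDS-PAGE, transferred to PVDF, blocked in 5% BSA or milk/TBS-T, and immunoblotted.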

PC-9 [16] = assay type: functional, organism-based; conditions: Homo sapiens, dose 75.0 mg/kg, route po, time 15.0 day
[17] = system: Epidermal growth factor receptor (Homo sapiens), P00533 [UNDEFINED MUTATION]; conditions: MGH121, dose 10-1000 nM; remark: listed apart in the source
BaF3 [18] = assay: Inhibition of EGFR-C797S/T790M/L858R mutant in mouse BaF3 cells assessed as inhibition of S6 phosphorylation at 10 to 1000 nM incubated for 6 hrs by Western blotting analysis; assay type: cell-based; conditions: dose 10-1000 nM
In short: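 Ba/F3 cells expressing EGFR-L858R-series mutants treated with inhibitors for 6 h. SDS lysates quantified by BCA, run on SDS-PAGE and blotted to PVDF. Probed for phospho-EGFR (Tyr1068), total EGFR and downstream phospho-proteins.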

PC-9 [19] = conditions: Homo sapiens, dose 75.0 mg/kg, route po, time 60.0 day; remark: listed apart in the source
BaF3 [20] = conditions: Mus musculus, dose 30-1000 nM, time 6.0 hrs
PC-9 [21] = assay: Anti-tumor activity against EGFR T790M/del19 mutant expressing gefitinib-resistant human PC-9 cells xenografted in Balb-c nu/nu mouse assessed as growth inhibition at 75 mg/kg, po administered for 42 days; assay type: functional, organism-based; conditions: time 42.0 day
BaF3 [22] = assay type: cell-based; conditions: Mus musculus, dose 10-1000 nM, time 6.0 hrs; remark: listed apart in the source
[23] = Toxicity against SCID-beige mouse xenografted with human MGH121 cells expressing EGFR-C797S/T790M/del19 mutant assessed as change in body weight at 75 mg/kg, po administered for 40 days and measured twice weekly in presence of cetuximab; assay type: organism-based; conditions: in vivo, 960 h, time 40 day
In short: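 SCID-beige mice with subcutaneous MGH121-res2 implants were randomized to vehicle or treatment at a mean tumour volume of ~200 mm³. […] Body weight was measured twice weekly, N=6 per group.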

BaF3 [24] = assay: Inhibition of EGFR-del19 mutant in mouse BaF3 cells assessed as inhibition of Akt phosphorylation at 10 to 1000 nM incubated for 6 hrs by Western blotting analysis; assay type: cell-based; conditions: dose 10-1000 nM
In short: as §2

PC-9 [25] = assay: Anti-tumor activity against human PC-9 cells expressing EGFR-C797S/T790M/del19 mutant xenografted in Balb-c nu/nu mouse assessed as prolonged survival at 75 mg/kg, po administered for 60 days and measured twice weekly in presence of cetuximab; assay type: functional, organism-based; conditions: time 60.0 day
In short: as §1

BaF3 [26] = assay type: cell-based; conditions: Mus musculus, dose 10-1000 nM, time 6.0 hrs; remark: listed apart in the source

Chain of Epidermal growth factor receptor (Homo sapiens), P00533 [UNDEFINED MUTATION] (P00533 whole entry, looked up, stated change not applied): as the sequence (P00533 whole entry) above

inhibition [2]: Active
inhibition [3]: Active
inhibition [5]: Dose-Dependent Effect
inhibition [7]: inactive
inhibition [8]: Active
inhibition [17]: Active
SMILES: COc1cc(N2CCC(N3CCN(C)CC3)CC2)ccc1Nc1ncc(Cl)c(Nc2ccccc2P(C)(C)=O)n1 [BRIGATINIB]
inhibition (PC-9 [1]): Active
inhibition (PC-9 [4]): Active
Activity (PC-9 [6]): Active
Activity [9]: Non-Toxic
Activity (PC-9 [10]): Active
Activity (MGH121): Active
inhibition (PC-9 [11]): Active
inhibition (PC-9 [12]): Active
inhibition (BaF3 [13]): Active
fold change (FC) [14]: ~3
inhibition (BaF3 [15]): Active
Activity (PC-9 [16]): Active
inhibition (BaF3 [18]): Active
inhibition (PC-9 [19]): Active
inhibition (BaF3 [20]): Active
Activity (PC-9 [21]): Active
inhibition (BaF3 [22]): Active
Activity [23]: Non-Toxic
inhibition (BaF3 [24]): Active
Activity (PC-9 [25]): Active
inhibition (BaF3 [26]): Active
